Measured values: ChEMBL document CHEMBL1148712, “Design, synthesis, and SAR study of a series of N-alkyl-N'-[2-(aryloxy)-5-nitrobenzenesulfonyl]ureas and -cyanoguanidine as selective antagonists of the TPalpha and TPbeta isoforms of the human thromboxane A2 receptor” (J Med Chem, 2007)
Activity calls are given as the source filed them. No cut-off for these calls is given here.

Target: T1, Thromboxane A2 receptor (Homo sapiens, UniProt P21731)
T1 sequence (P21731 whole entry): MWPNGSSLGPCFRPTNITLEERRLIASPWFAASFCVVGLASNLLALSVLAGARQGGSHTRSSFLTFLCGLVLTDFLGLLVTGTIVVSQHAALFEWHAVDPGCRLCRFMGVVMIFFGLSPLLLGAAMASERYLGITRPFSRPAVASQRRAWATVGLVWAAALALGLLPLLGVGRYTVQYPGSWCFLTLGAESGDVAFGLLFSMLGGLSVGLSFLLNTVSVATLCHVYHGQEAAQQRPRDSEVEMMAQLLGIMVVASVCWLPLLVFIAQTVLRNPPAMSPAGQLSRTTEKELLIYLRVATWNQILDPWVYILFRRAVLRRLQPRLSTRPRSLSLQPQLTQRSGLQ
Assay: Antagonist activity at human thromboxane A2 receptor isoform alpha expressed in HEK293 cells assessed as inhibition of U46619-induced calcium mobilization
Format: functional, cell-based
Summary of the method: (§1)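 HA-tagged receptor stably overexpressed in HEK293 cells grown in DMEM with 10% FBS. Trypsinized cells washed in Krebs-HEPES pH 7.4, loaded 1 h with Fluo-4/AM (5 µg/mL), rinsed, 150 000 cells/well. Compound (10^-8 to 10^-5 M final) for 10 min before U46619 (1 µM final). Emission at 538; Triton/EGTA calibration, Kd 385 nM. IC50 by nonlinear regression, ≥3 curves.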

| Structure (SMILES) | IC50 |
| --- | --- |
| CCCCCNC(=O)NS(=O)(=O)c1cc([N+](=O)[O-])ccc1Oc1cccc(Cl)c1 | 2390 nM |
| COc1cccc(Oc2ccc([N+](=O)[O-])cc2S(=O)(=O)NC(=O)NC(C)(C)C)c1 | 1970 nM |
| Cc1cccc(Oc2ccc([N+](=O)[O-])cc2S(=O)(=O)NC(=O)NC(C)(C)C)c1 | 398 nM |
| CCCCCNC(=O)NS(=O)(=O)c1cc([N+](=O)[O-])ccc1Oc1ccccc1C | 1630 nM |
| CCCCCNC(=O)NS(=O)(=O)c1cc([N+](=O)[O-])ccc1Oc1cccc(I)c1 | 4520 nM |
| CCCCCNC(=O)NS(=O)(=O)c1cc([N+](=O)[O-])ccc1Oc1cccc(Br)c1 | 5860 nM |
| CC(C)(C)NC(=O)NS(=O)(=O)c1cc([N+](=O)[O-])ccc1Oc1ccccc1Br | 2580 nM |
| CC(C)(C)NC(=O)NS(=O)(=O)c1cc([N+](=O)[O-])ccc1Oc1cccc(Br)c1 | 683 nM |
| CCCCCNC(=O)NS(=O)(=O)c1cc([N+](=O)[O-])ccc1Oc1ccc(Cl)cc1 | 871 nM |
| CCOc1ccc(Oc2ccc([N+](=O)[O-])cc2S(=O)(=O)NC(=O)NC(C)(C)C)cc1 | 19200 nM |
| COc1ccc(Oc2ccc([N+](=O)[O-])cc2S(=O)(=O)NC(=O)NC(C)(C)C)cc1 | 1940 nM |
| COc1cc(C)ccc1Oc1ccc([N+](=O)[O-])cc1S(=O)(=O)NC(=O)NC(C)(C)C | 528 nM |
| CCCCCNC(=O)NS(=O)(=O)c1cc([N+](=O)[O-])ccc1Oc1cccc(C)c1 | 2530 nM |
| CC(C)(C)NC(=O)NS(=O)(=O)c1cc([N+](=O)[O-])ccc1Oc1cccc(I)c1 | 470 nM |
| CCCCCNC(=O)NS(=O)(=O)c1cc([N+](=O)[O-])ccc1Oc1ccc(OC)cc1 | 2670 nM |
| CC(C)(C)NC(=O)NS(=O)(=O)c1cc([N+](=O)[O-])ccc1Oc1cccc(Cl)c1 | 698 nM |
| CC(C)(C)NC(=O)NS(=O)(=O)c1cc([N+](=O)[O-])ccc1Oc1ccc(Br)cc1 | 1660 nM |
| CC(C)(C)NC(=O)NS(=O)(=O)c1cc([N+](=O)[O-])ccc1Oc1ccccc1Cl | 2420 nM |
| CCCCCNC(=O)NS(=O)(=O)c1cc([N+](=O)[O-])ccc1Oc1ccccc1Br | 3130 nM |

Target: T1, Thromboxane A2 receptor
Assay: Antagonist activity at human thromboxane A2 receptor isoform beta expressed in HEK293 cells assessed as inhibition of U46619-induced calcium mobilization
Format: functional, cell-based
Summary of the method: as §1

| Structure (SMILES) | IC50 |
| --- | --- |
| CCCCCNC(=O)NS(=O)(=O)c1cc([N+](=O)[O-])ccc1Oc1cccc(Cl)c1 | 201 nM |
| COc1cccc(Oc2ccc([N+](=O)[O-])cc2S(=O)(=O)NC(=O)NC(C)(C)C)c1 | 99 nM |
| Cc1cccc(Oc2ccc([N+](=O)[O-])cc2S(=O)(=O)NC(=O)NC(C)(C)C)c1 | 17 nM |
| CCCCCNC(=O)NS(=O)(=O)c1cc([N+](=O)[O-])ccc1Oc1ccccc1C | 181 nM |
| CCCCCNC(=O)NS(=O)(=O)c1cc([N+](=O)[O-])ccc1Oc1cccc(I)c1 | 885 nM |
| CCCCCNC(=O)NS(=O)(=O)c1cc([N+](=O)[O-])ccc1Oc1cccc(Br)c1 | 413 nM |
| CC(C)(C)NC(=O)NS(=O)(=O)c1cc([N+](=O)[O-])ccc1Oc1ccccc1Br | 151 nM |
| CC(C)(C)NC(=O)NS(=O)(=O)c1cc([N+](=O)[O-])ccc1Oc1cccc(Br)c1 | 59 nM |
| CCCCCNC(=O)NS(=O)(=O)c1cc([N+](=O)[O-])ccc1Oc1ccc(Cl)cc1 | 98 nM |
| CCOc1ccc(Oc2ccc([N+](=O)[O-])cc2S(=O)(=O)NC(=O)NC(C)(C)C)cc1 | 1100 nM |
| COc1ccc(Oc2ccc([N+](=O)[O-])cc2S(=O)(=O)NC(=O)NC(C)(C)C)cc1 | 152 nM |
| COc1cc(C)ccc1Oc1ccc([N+](=O)[O-])cc1S(=O)(=O)NC(=O)NC(C)(C)C | 52 nM |
| CCCCCNC(=O)NS(=O)(=O)c1cc([N+](=O)[O-])ccc1Oc1cccc(C)c1 | 223 nM |
| CC(C)(C)NC(=O)NS(=O)(=O)c1cc([N+](=O)[O-])ccc1Oc1cccc(I)c1 | 95 nM |
| CCCCCNC(=O)NS(=O)(=O)c1cc([N+](=O)[O-])ccc1Oc1ccc(OC)cc1 | 446 nM |
| CC(C)(C)NC(=O)NS(=O)(=O)c1cc([N+](=O)[O-])ccc1Oc1cccc(Cl)c1 | 73 nM |
| CC(C)(C)NC(=O)NS(=O)(=O)c1cc([N+](=O)[O-])ccc1Oc1ccc(Br)cc1 | 523 nM |
| CC(C)(C)NC(=O)NS(=O)(=O)c1cc([N+](=O)[O-])ccc1Oc1ccccc1Cl | 205 nM |
| CCCCCNC(=O)NS(=O)(=O)c1cc([N+](=O)[O-])ccc1Oc1ccccc1Br | 423 nM |

System: Platelet
Assay: Inhibition of U46619-induced human platelet aggregation
Format: functional, cell-based
Summary of the method: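 Turbidimetric Born method on PRP from 10 healthy donors aged 20-30, medication-free for 14 days. Platelets adjusted to 3 × 10⁸ cells/mL with PPP, stirred at 1000 rpm. Compound (10^-9 to 10^-5 M) preincubated 3 min at 37 °C, then U46619 (1 µM final). Maximum light transmission read 6 min after inducer; IC50 by nonlinear regression from ≥3 curves.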

| Structure (SMILES) | IC50 |
| --- | --- |
| Cc1cccc(Oc2ccc([N+](=O)[O-])cc2S(=O)(=O)NC(=O)NC(C)(C)C)c1 | 513 nM |

Target: T2, Thromboxane A2 receptor (Homo sapiens) (UniProt P21731)
T2 sequence (whole entry): T1 sequence (P21731 whole entry)
Assay: Antagonist activity at human thromboxane A2 receptor isoform beta expressed in HEK293 cells assessed as inhibition of U46619-induced calcium mobilization at 0.1 uM
Format: functional, cell-based
Summary of the method: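 HEK293 cells stably overexpressing HA-tagged TPβ, loaded 1 h with Fluo-4/AM (5 µg/mL) in Krebs-HEPES pH 7.4. Compound at 0.1 µM for 10 min, then U46619 (1 µM final). Fluorescence calibrated to [Ca2+]i with Triton X-100 and EGTA; response taken against the rise with U46619 alone.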

| Structure (SMILES) | Activity |
| --- | --- |
| Cc1cccc(Oc2ccc([N+](=O)[O-])cc2S(=O)(=O)NC(=O)NC(C)(C)C)c1 | Active |

Target: T2, Thromboxane A2 receptor (Homo sapiens)
Assay: Ratio of IC50 for thromboxane A2 receptor isoform alpha to IC50 for thromboxane A2 receptor isoform beta
Format: functional
Summary of the method: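 Selectivity index calculated as IC50 for TPα divided by IC50 for TPβ. Both IC50s come from U46619 (1 µM)-induced Fluo-4 [Ca2+]i assays in HEK293 cells stably overexpressing the respective isoform.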

| Structure (SMILES) | Ratio IC50 |
| --- | --- |
| CCCCCNC(=O)NS(=O)(=O)c1cc([N+](=O)[O-])ccc1Oc1cccc(Cl)c1 | 11.9 |
| COc1cccc(Oc2ccc([N+](=O)[O-])cc2S(=O)(=O)NC(=O)NC(C)(C)C)c1 | 19.9 |
| CCCCCNC(=O)NS(=O)(=O)c1cc([N+](=O)[O-])ccc1Oc1ccccc1C | 9 |
| CCCCCNC(=O)NS(=O)(=O)c1cc([N+](=O)[O-])ccc1Oc1cccc(I)c1 | 5.1 |
| CCCCCNC(=O)NS(=O)(=O)c1cc([N+](=O)[O-])ccc1Oc1cccc(Br)c1 | 14.2 |
| CC(C)(C)NC(=O)NS(=O)(=O)c1cc([N+](=O)[O-])ccc1Oc1ccccc1Br | 17 |
| CC(C)(C)NC(=O)NS(=O)(=O)c1cc([N+](=O)[O-])ccc1Oc1cccc(Br)c1 | 11.6 |
| CCCCCNC(=O)NS(=O)(=O)c1cc([N+](=O)[O-])ccc1Oc1ccc(Cl)cc1 | 8.9 |
| CCOc1ccc(Oc2ccc([N+](=O)[O-])cc2S(=O)(=O)NC(=O)NC(C)(C)C)cc1 | 17.5 |
| COc1ccc(Oc2ccc([N+](=O)[O-])cc2S(=O)(=O)NC(=O)NC(C)(C)C)cc1 | 12.7 |
| COc1cc(C)ccc1Oc1ccc([N+](=O)[O-])cc1S(=O)(=O)NC(=O)NC(C)(C)C | 10.2 |
| CCCCCNC(=O)NS(=O)(=O)c1cc([N+](=O)[O-])ccc1Oc1cccc(C)c1 | 11.3 |
| CC(C)(C)NC(=O)NS(=O)(=O)c1cc([N+](=O)[O-])ccc1Oc1cccc(I)c1 | 4.9 |
| CCCCCNC(=O)NS(=O)(=O)c1cc([N+](=O)[O-])ccc1Oc1ccc(OC)cc1 | 6 |
| CC(C)(C)NC(=O)NS(=O)(=O)c1cc([N+](=O)[O-])ccc1Oc1cccc(Cl)c1 | 9.6 |
| CC(C)(C)NC(=O)NS(=O)(=O)c1cc([N+](=O)[O-])ccc1Oc1ccc(Br)cc1 | 3.2 |
| CC(C)(C)NC(=O)NS(=O)(=O)c1cc([N+](=O)[O-])ccc1Oc1ccccc1Cl | 11.8 |
| CCCCCNC(=O)NS(=O)(=O)c1cc([N+](=O)[O-])ccc1Oc1ccccc1Br | 7.4 |
